# Laboratory results taken from PMC10586084 (Journal of Enzyme Inhibition and Medicinal Chemistry, 2023).
# “And” between values parts separate entries of the source, which are not always exact repeats. Equal values may be shown once.
# Legend:
# hCA I = hCA I (Homo sapiens, UniProt P00915); assay: stopped-flow CO2 hydrase assay, hCA I; type: biochemical; settings: stopped flow technique, mean from three assays
# hCA II = hCA II (Homo sapiens, UniProt P00918); assay: stopped-flow CO2 hydrase assay, hCA II; type: biochemical; settings: stopped flow technique, mean from three assays
# hCA IV = hCA IV (Homo sapiens, UniProt P22748); assay: stopped-flow CO2 hydrase assay, hCA IV; type: biochemical; settings: stopped flow technique, mean from three assays
# Chain of hCA IV (P22748 19-284 limits assumed): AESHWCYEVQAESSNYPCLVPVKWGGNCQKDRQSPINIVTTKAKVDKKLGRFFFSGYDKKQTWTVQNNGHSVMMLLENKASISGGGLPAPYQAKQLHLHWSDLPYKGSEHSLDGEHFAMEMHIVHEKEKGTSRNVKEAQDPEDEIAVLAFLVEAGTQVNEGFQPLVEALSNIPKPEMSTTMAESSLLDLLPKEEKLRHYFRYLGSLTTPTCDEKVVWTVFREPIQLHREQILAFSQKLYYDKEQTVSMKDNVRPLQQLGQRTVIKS
# hCA IX = hCA IX (Homo sapiens, UniProt Q16790); assay: biochemical; type: biochemical; settings: for Ki: KI hCA IX, stopped flow technique, mean from three assays; for Selectivity index I/IX: ratio KI hCA I / KI hCA IX; for Selectivity index II/IX: ratio KI hCA II / KI hCA IX; for Selectivity index IV/IX: ratio KI hCA IV / KI hCA IX
# hCA XII = hCA XII (Homo sapiens, UniProt O43570); assay: stopped-flow CO2 hydrase assay, hCA XII; type: biochemical; settings: for Ki: KI hCA XII, stopped flow technique, mean from three assays; for Selectivity index I/XII: ratio KI hCA I / KI hCA XII; for Selectivity index II/XII: ratio KI hCA II / KI hCA XII; for Selectivity index IV/XII: ratio KI hCA IV / KI hCA XII
# Chain of hCA XII (O43570 25-354): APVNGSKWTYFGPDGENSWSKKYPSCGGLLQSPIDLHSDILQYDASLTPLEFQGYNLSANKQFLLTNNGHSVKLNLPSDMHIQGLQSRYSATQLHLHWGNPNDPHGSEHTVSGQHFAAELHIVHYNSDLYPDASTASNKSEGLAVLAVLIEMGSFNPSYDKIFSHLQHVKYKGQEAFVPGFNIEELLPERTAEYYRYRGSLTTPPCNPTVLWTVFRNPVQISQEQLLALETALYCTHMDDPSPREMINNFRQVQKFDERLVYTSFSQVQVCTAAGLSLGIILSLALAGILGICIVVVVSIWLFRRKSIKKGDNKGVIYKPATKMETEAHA
# [1] = cytotoxicity in resting peripheral blood lymphocytes; type: cell-based; settings: human
# [2] = system: HD-MB03 and DAOY medulloblastoma cell lines; assay: cell proliferation analysis; type: cell-based, human; settings: 72 h; for effect of combination on efficacy of CDDP in reducing cell viability: compound 10 µM + cis-Pt 1.8 µM, both MB cell lines
# [3] = system: HuTuP192 primary glioblastoma cells; assay: cell proliferation analysis; type: cell-based, human; settings: 72 h; for effect of combination on the effect of TMZ: compound 10 µM + TMZ 500 µM, HuTuP192
# [4] = system: HuTuP108 primary glioblastoma cells; assay: cell proliferation analysis; type: cell-based, human; settings: 72 h; for effect of combination on the effect of TMZ: compound 10 µM + TMZ 500 µM
# HD-MB03 cells = assay: apoptosis assay; type: cell-based, human; settings: 72 h; for apoptotic cells in combination with cis-Pt: 10 µM + cis-Pt 1.8 µM, HD-MB03, vs single treatments; for induction of apoptosis (apoptotic cells): 10 µM alone, HD-MB03
# Outline: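 HD-MB03 medulloblastoma cells grown in RPMI 1640 with 10% FBS, 1% glutamine and 1% penicillin–streptomycin, kept at 2% O2/5% CO2. Seeded at 10 000 cells/well, treated after 24 h, exposed 72 h. Stained 15 min in the dark at room temperature with Annexin V–FITC (FL1, 525 nm/40) and PI (FL3, 620 nm/20). Whole population analysed by flow cytometry. Mean ± SE, three independent experiments.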
# [5] = system: HuTuP108 GBM primary cells; assay: apoptosis assay; type: cell-based, human; settings: 72 h; for apoptotic cells in combination with TMZ: 10 µM + TMZ 500 µM, HuTuP108, vs single treatments; for induction of apoptosis: 10 µM alone, HuTuP108
# Outline: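 Patient-derived primary glioblastoma cells on fibronectin-coated plates in DMEM/F12 with 10% BIT9500, 20 ng/mL bFGF and 20 ng/mL EGF, held at 2% O2/5% CO2. Seeded at 10 000 cells/well, dosed 24 h later for 72 h. Annexin V–FITC/PI staining for 15 min in the dark at room temperature, then flow cytometry (FL1 525 nm/40, FL3 620 nm/20) on the whole population. Mean ± SE of three independent experiments.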
# Chain of hCA I (P00915 whole entry): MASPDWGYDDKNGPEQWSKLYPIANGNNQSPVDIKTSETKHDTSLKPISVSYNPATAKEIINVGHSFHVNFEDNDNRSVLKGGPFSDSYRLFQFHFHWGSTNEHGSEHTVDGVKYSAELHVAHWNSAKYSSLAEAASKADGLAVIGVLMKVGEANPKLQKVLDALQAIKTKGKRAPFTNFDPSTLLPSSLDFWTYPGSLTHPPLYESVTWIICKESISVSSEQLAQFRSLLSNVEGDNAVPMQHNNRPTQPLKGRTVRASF
Ki (hCA I),Ki (hCA II),Ki (hCA IV),Ki (hCA IX),Selectivity index I/IX (hCA IX),Selectivity index II/IX (hCA IX),Selectivity index IV/IX (hCA IX),Ki (hCA XII),Selectivity index I/XII (hCA XII),Selectivity index II/XII (hCA XII),Selectivity index IV/XII (hCA XII),SMILES,GI50 at 72 h [1],also measured
1060 nM,33.8 nM,559 nM,5.1 nM,207,6.6,110,12.5 nM,84.5,2.7,44.8,"COc1cccc(-c2ccnc3nc(Nc4ccc(S(N)(=O)=O)cc4)nn23)c1 [Compound 1x, 4-((7-(3-Methoxyphenyl)-[1,2,4]triazolo[1,5-a]pyrimidin-2-yl)amino)benzenesulfonamide]",> 10 µM,"effect of combination on efficacy of CDDP in reducing cell viability [2]: significantly improved the efficacy of CDDP; decrease in viability ([3]; 10 µM, HuTuP192, hypoxic conditions): most potent"
496 nM,13.9 nM,662 nM,8.6 nM,57.7,1.6,77.0,5.4 nM,91.9,2.6,123,"NS(=O)(=O)c1ccc(Nc2nc3nccc(-c4c(F)ccc(F)c4F)n3n2)cc1 [Compound 1j, 4-((7-(2,3,6-Trifluorophenyl)-[1,2,4]triazolo[1,5-a]pyrimidin-2-yl)amino)benzenesulfonamide]",> 10 µM,effect of combination on efficacy of CDDP in reducing cell viability [2]: significantly improved the efficacy of CDDP; effect of combination on the effect of TMZ [3]: did not significantly improve the effect of TMZ; effect of combination on the effect of TMZ [4]: did not significantly improve the effect of TMZ; apoptotic cells in combination with cis-Pt (HD-MB03 cells): significant increase in the percentage of apoptotic cells; induction of apoptosis (apoptotic cells) (HD-MB03 cells): about 25%; apoptotic cells in combination with TMZ [5]: significant increase in the percentage of apoptotic cells; induction of apoptosis [5]: ineffective
9150 nM,155 nM,6480 nM,14.8 nM,618,10 and 10.5,438,16.9 nM,541,9.2,384,"NS(=O)(=O)c1ccc(Nc2nc3nccc(-c4ccccc4Cl)n3n2)cc1 [Compound 1m, 4-((7-(2-Chlorophenyl)-[1,2,4]triazolo[1,5-a]pyrimidin-2-yl)amino)benzenesulfonamide]",> 10 µM,effect of combination on efficacy of CDDP in reducing cell viability [2]: significantly improved the efficacy of CDDP; effect of combination on the effect of TMZ [3]: did not significantly improve the effect of TMZ; effect of combination on the effect of TMZ [4]: did not significantly improve the effect of TMZ
,,,,,,,,,,,"[NH2][Pt]([NH2])([Cl])[Cl] [CDDP, cisplatin, reference compound]",,viability reduction by CDDP alone ([2]; CDDP concentration used for combination (cis-Pt 1.8 µM)): around 50%
2200 nM,72.9 nM,6320 nM,11 nM,200,6.6,575,31.6 nM,69.5,2.3,200,"COc1ccccc1-c1ccnc2nc(Nc3ccc(S(N)(=O)=O)cc3)nn12 [Compound 1y, 4-((7-(2-Methoxyphenyl)-[1,2,4]triazolo[1,5-a]pyrimidin-2-yl)amino)benzenesulfonamide]",> 10 µM,effect of combination on the effect of TMZ [3]: did not significantly improve the effect of TMZ; effect of combination on the effect of TMZ [4]: did not significantly improve the effect of TMZ
,,,,,,,,,,,"NS(=O)(=O)c1ccc(NC(=O)Nc2ccc(F)cc2)cc1 [SLC-0111, reference compound]",> 10 µM,apoptotic cells in combination with cis-Pt (HD-MB03 cells): did not cause any increase in cytotoxicity; induction of apoptosis (apoptotic cells) (HD-MB03 cells): did not significantly induce apoptosis; apoptotic cells in combination with TMZ [5]: did not cause any increase in cytotoxicity; induction of apoptosis [5]: did not significantly induce apoptosis
,,,,,,,,,,,"Cn1nnc2c(C(N)=O)ncn2c1=O [TMZ, temozolomide, reference compound]",,response of cells to TMZ ([4]; TMZ 500 µM): resistant
725 nM,43.7 nM,726 nM,41.6 nM,17.4,1.0,17.5,15.3 nM,47.4,2.9,47.5,"NS(=O)(=O)c1ccc(Nc2nc3nccc(-c4ccncc4)n3n2)cc1 [Compound 1c, 4-((7-(Pyridin-4-yl)-[1,2,4]triazolo[1,5-a]pyrimidin-2-yl)amino)benzenesulfonamide]",,
1630 nM,89.6 nM,2000 nM,50.8 nM,32.0,1.8,39.4,39.8 nM,40.9,2.2,50.3,"COc1ccc(-c2ccnc3nc(Nc4ccc(S(N)(=O)=O)cc4)nn23)cc1 [Compound 1w, 4-((7-(4-Methoxyphenyl)-[1,2,4]triazolo[1,5-a]pyrimidin-2-yl)amino)benzenesulfonamide]",,
682 nM,35.9 nM,920 nM,19.5 nM,35.0,1.8,47.2,25.8 nM,26.4,1.4,35.7,"NS(=O)(=O)c1ccc(Nc2nc3nccc(-c4ccccc4F)n3n2)cc1 [Compound 1h, 4-((7-(2-Fluorophenyl)-[1,2,4]triazolo[1,5-a]pyrimidin-2-yl)amino)benzenesulfonamide]",,
6580 nM,124 nM,5980 nM,30.4 nM,216,4.06,197,46.4 nM,142,2.7,129,"NS(=O)(=O)c1ccc(Nc2nc3nccc(-c4cccc(Cl)c4)n3n2)cc1 [Compound 1l, 4-((7-(3-Chlorophenyl)-[1,2,4]triazolo[1,5-a]pyrimidin-2-yl)amino)benzenesulfonamide]",,
3470 nM,48 nM,690 nM,49.9 nM,69.5,1.0,13.8,4.3 nM,806,11.2,160,"NS(=O)(=O)c1ccc(Nc2nc3nccc(-c4cccc([N+](=O)[O-])c4)n3n2)cc1 [Compound 1r, 4-((7-(3-Nitrophenyl)-[1,2,4]triazolo[1,5-a]pyrimidin-2-yl)amino)benzenesulfonamide]",,
2260 nM,69.3 nM,3650 nM,43.5 nM,51.9,1.6,83.9,55.2 nM,40.9,1.2,66.1,"CCOc1ccc(-c2ccnc3nc(Nc4ccc(S(N)(=O)=O)cc4)nn23)cc1 [Compound 1z, 4-((7-(4-Ethoxyphenyl)-[1,2,4]triazolo[1,5-a]pyrimidin-2-yl)amino)benzenesulfonamide]",,
